LMPTP inh: LMPTP phosphatase inhibitors, primary screen, biochemical, fluorescence intensity, uHTS; 0.22% of 360,000 active; Low molecular weight phosphotyrosine protein phosphatase (Homo sapiens), P24666; recombinant LMPTP-A, OMFP fluorogenic substrate; inhibition, % at 20 µM;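 active = compounds that cut the enzyme signal by at least half of the control window in the single-dose screen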
Target sequence (P24666 whole entry, looked up): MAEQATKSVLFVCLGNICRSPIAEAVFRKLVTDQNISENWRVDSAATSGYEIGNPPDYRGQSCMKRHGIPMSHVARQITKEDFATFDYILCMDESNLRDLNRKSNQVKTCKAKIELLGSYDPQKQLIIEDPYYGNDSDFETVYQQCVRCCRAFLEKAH
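Assay system: LMPTP-A phosphatase enzyme | Input: 0.625 nM enzyme | Also added: Fluorogenic phosphatase substrate OMFP at 400 µM final | Compound dosing: One test concentration per compound, 20 µM, with 3% DMSO overall | Schedule: 50 min enzyme reaction at room temperature, protected from light | Signal: Fluorescence intensity | Benchmarks: no-enzyme and uninhibited controls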
DNMT1 inh: human DNMT1 methyltransferase inhibitors, primary screen, biochemical, molecular beacon, fluorescence, HinP1I cleavage, uHTS | 0.83% of 360,000 active | DNA (cytosine-5)-methyltransferase 1 (Homo sapiens), P26358 | AID 588458, 2011 | inhibition (reported as % activation of signal), % at 10 µM; in the data active = inhibition above about 50%
SUMO1 PPI mod: modulators of SUMO1 protein-protein interactions, primary screen, biochemical, uHTS; AID 602429, 2012; inhibition, % at 20 µM; 0.33% of 360,000 active; SUMO1 binding to a labelled peptide, TR-FRET, 1 h; Small ubiquitin-related modifier 1 (Homo sapiens), P63165; in the data active = inhibition above about 37%
Target sequence (P63165 whole entry, looked up): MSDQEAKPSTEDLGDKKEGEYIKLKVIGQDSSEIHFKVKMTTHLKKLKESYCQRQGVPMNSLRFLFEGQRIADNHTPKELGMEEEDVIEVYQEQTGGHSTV
SUMO HTRF inh: inhibitors of in vitro SUMOylation cascade, primary screen, biochemical, HTRF, uHTS; SUMO-conjugating enzyme UBC9 (Homo sapiens), P63279; HTRF SUMOylation assay, SAE1/SAE2 + UBC9; inhibition, % at 35 µM; 0.36% of 290,000 active; AID 2006, 2009; in the data active = inhibition above about 50%, passing the limit was not always enough; inconclusive = no clear call, values can overlap the other calls
STEP block: STEP phosphatase inhibitors, primary screen, biochemical, fluorescence intensity, uHTS. Tyrosine-protein phosphatase non-receptor type 5 (Homo sapiens), P54829. recombinant STEP, OMFP fluorogenic substrate. inhibition, % at 20 µM. 0.25% of 360,000 active. AID 588621, 2011;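 active = inhibition at 20 µM, scaled per plate between control wells, above about 37%, limit read from the data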
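Material: STEP (striatal-enriched tyrosine phosphatase) enzyme, cell-free; Compound dosing: 20 µM single dose in 1% DMSO; Technique: fluorescence read at 480 nm ex / 540 nm em; Times: reaction 20 min, ambient temperature; Medium: 50 mM Bis-Tris pH 6.0 with 2.5 mM DTT and 0.005% Tween 20; Also added: OMFP at 25 µM.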
Scp1 inh: Scp-1 phosphatase inhibitors, primary screen, biochemical, colorimetric, uHTS; Recombinant Scp1, phosphopeptide, malachite green phosphate absorbance; inhibition, % at 20 µM; AID 493091, 2011; Carboxy-terminal domain RNA polymerase II polypeptide A small phosphatase 1 (Homo …; 0.88% of 340,000 active;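 active = inhibition above about 50% at 20 µM, limit read from the data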
Target sequence (Q9GZU7 76-261 limits assumed): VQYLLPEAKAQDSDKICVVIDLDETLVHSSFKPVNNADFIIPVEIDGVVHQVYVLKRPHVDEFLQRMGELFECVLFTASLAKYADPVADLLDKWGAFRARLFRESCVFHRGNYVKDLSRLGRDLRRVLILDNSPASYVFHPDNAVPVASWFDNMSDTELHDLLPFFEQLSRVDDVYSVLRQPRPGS
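Test system: SCP-1 catalytic domain; Buffer or medium: Acidic Tris acetate buffer with magnesium and detergent; Also added: Phosphorylated 17-residue peptide substrate; Compound: single 20 µM dose, 1% DMSO; Schedule: enzyme reaction 45 min at room temperature, colour 5 min, stabilisation 30 min; Signal: Phosphate-binding colour reagent, absorbance read at 630 nm.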
DNMT1 confirm: DNMT1 methyltransferase inhibitor retest, confirmation, biochemical, molecular beacon, fluorescence, single concentration | shares compounds with DNMT1 inh | 8% of 2,300 active | DNMT1 molecular beacon HinP1I cleavage | inhibition, % at 10 µM;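 active = average inhibition of at least 30% in the single-concentration confirmation test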
Beacon interf: counter-screen for DNMT1 inhibitors: spectral interference; shares compounds with DNMT1 inh; DNMT1 molecular beacon spectral interference counterscreen, fluorescence 485/520; activation (fluorescence interference), % at 10 µM; 1% of 2,300 active; AID 602387;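 active = activation of at least 30% at 10 µM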;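 also: DNMT1 catalytic domain with a HinP1I cleavage step and a FAM/dabcyl DNA beacon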
Large screens that a line does not name were inactive (follow-up assays come after a bar, where shown). Compounds with a hit are over-represented: about 1.9% of the library has one in this group of screens.

Cc1c(CCC(=O)O)c(=O)oc2cc3oc4c(c3cc12)CCCC4	DNMT1 inh 91 | DNMT1 confirm inactive | Beacon interf inactive
Cc1ccc(/C=C2\SC(N3CCN(C(c4ccccc4)c4ccccc4)CC3)=NC2=O)o1	DNMT1 inh 79 | DNMT1 confirm inactive | Beacon interf inactive
COC(=O)c1ccccc1NC(=O)c1cc(-c2ccco2)on1	none
O=[N+]([O-])c1cccc(S(=O)(=O)Nc2ccccn2)c1	none (no result: SUMO HTRF inh, Scp1 inh)
COc1ccc2c(c1)C(=NNc1ccc(C(=O)O)cc1)c1cc(OC)ccc1-2	none
O=c1cc(-c2ccco2)oc2c1ccc1ccccc12	DNMT1 inh 65.0 | DNMT1 confirm inactive | Beacon interf inactive
Cc1ccc(/C=c2\sc3nc(-c4cccs4)nn3c2=O)o1	DNMT1 inh 57 | DNMT1 confirm inactive | Beacon interf inactive
Cc1ccc(NC(=O)c2ccc3c(c2)C(=O)N(c2ccccc2C)C3=O)nc1	DNMT1 inh 80 (no result: SUMO HTRF inh) | DNMT1 confirm inactive | Beacon interf inactive
COc1ccc(/C=C\c2nc(O)c([N+](=O)[O-])c(=O)[nH]2)cc1O	none
COc1ccc(/C=c2\sc3nc(-c4ccccc4OC)nn3c2=O)c(OC)c1	DNMT1 inh 70.9 | DNMT1 confirm inactive | Beacon interf inactive
Oc1c(Cl)cc(Cl)cc1C=Nc1ccc(N2CCOCC2)cc1	none
O=C(O)CN1C(=O)/C(=C2\SC(=S)N(C(Cc3ccccc3)C(=O)O)C2=O)c2ccccc21 (stereo not drawn)	none
COc1ccc(/C=C/C(=O)NC(=S)Nc2cc3oc4ccccc4c3cc2OC)cc1	DNMT1 inh 57.1 | DNMT1 confirm inactive | Beacon interf inactive
COc1ccc2nc(-c3ccco3)c(-c3ccco3)nc2c1	LMPTP inh 53.9, DNMT1 inh 97.9, SUMO1 PPI mod 43.7, SUMO HTRF inh 71.2, Scp1 inh 77.0 | DNMT1 confirm inactive | Beacon interf inactive
Cc1nn(CCC(=O)N2CCN(S(=O)(=O)c3ccccc3)CC2)c(C)c1C	none
CCOC(=O)C1CCCN(CCC(=O)Nc2ccccc2C)C1 (stereo not drawn)	none
O=c1cc(-c2ccc(F)cc2)oc2ccccc12	none (no result: SUMO HTRF inh)
CCOC(=O)C1CCN(C(=O)c2ccc3c(=O)n4nc(Nc5ccccc5OC)sc4nc3c2)CC1	none (no result: SUMO HTRF inh, Scp1 inh)
O=C1Nc2ccc3c(c2C1=Cc1cc2c(cc1Br)OCO2)OCO3	DNMT1 inh 67 (no result: SUMO HTRF inh) | DNMT1 confirm inactive | Beacon interf inactive
CN1CCN(c2ccc(CNC(=O)c3ccc(-c4ccnn4C)c4ccoc34)cc2)CC1	DNMT1 inh 75 (no result: SUMO HTRF inh, Scp1 inh) | DNMT1 confirm inactive | Beacon interf inactive
CC(=O)Oc1cccc(/C=c2\sc3nc(-c4ccco4)nn3c2=O)c1	DNMT1 inh 61.2 | DNMT1 confirm inactive | Beacon interf inactive
O=C(O)c1ccc2c(c1)C1C=CCC1C(c1cc3c(cc1Br)OCO3)N2 (stereo not drawn)	none
COc1ccccc1C(=O)COC(=O)c1cc(=O)[nH]c2ccccc12	none (no result: SUMO HTRF inh)
COc1ccc(OC)c2sc(NC(=O)c3ccc(Cl)s3)nc12	DNMT1 inh 61 | DNMT1 confirm inactive | Beacon interf inactive
N#Cc1c2ccc(OCC(=O)NCc3ccco3)cc2n2ccccc12	DNMT1 inh 62 | DNMT1 confirm inactive | Beacon interf inactive
CNc1cc(=O)n(C)c(=O)n1-c1ccccc1	none (no result: SUMO HTRF inh)

Screening results: PubChem, Sanford-Burnham Center for Chemical Genomics
